The subject of assay [1] is Cavia porcellus. Put plainly: Activity against histamine induced bronchoconstriction in guinea pig, no significant inhibition when compound dose (10 mg/kg) given intravenously; NA means inactive. The assay is classed as functional, organism-based.
In assay [2] the test system is Cavia porcellus. Put plainly: (§1) Inhibition of leukotriene D4 induced bronchoconstriction in anesthetized guinea pigs after aerosol administration as 1% solution. The assay is classed as functional, organism-based. The gist of the method:
(§2)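 Guinea pigs given propranolol 0.1 mg/kg iv 5 min before 5-min ultrasonic nebulizer exposure to aqueous, NaOH-neutralized drug (% w/v) or distilled water, breathing spontaneously. LTD4 50 µg/kg iv 30 s after exposure; tracheal pressure change.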

The test system of assay [3] is Cavia porcellus. The description is as §1. The class given is functional. The method in brief: as §2
For assay [4], the species on record is Cavia porcellus. Put plainly: In vitro activity to inhibit SRS-A induced contraction of guinea pig ileum.
The species named for assay [5] is Cavia porcellus. Put plainly: Inhibitory activity to inhibit antigen induced bronchoconstriction in guinea pig. The class given is functional.
Assay [6] relates to Cavia porcellus. Put plainly: Duration of action of leukotriene D4 as time for inhibition to decrease to 40%, compound was administered at a concentration 1%, for 5 min by aerosol. The assay is classed as functional. The method in brief:
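Aerosol guinea pig bronchoconstriction with LTD4 challenge; drug given as 1% nebulized solution for 5 min. Duration taken as time for inhibition to fall to 40%.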

Assay [7] concerns Cavia porcellus. Put plainly: Duration of action of leukotriene E4 as time for inhibition to decrease to 40%, compound administered at a concentration of 1%,for 5 min by aerosol. The assay is classed as functional. The gist of the method: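 Aerosol guinea pig bronchoconstriction with LTE4 challenge; drug given as 1% nebulized solution for 5 min. Duration taken as time for inhibition to fall to 40%.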

For assay [8], the system named is Cavia porcellus. Put plainly: Time taken for inhibition of antigen induced bronchoconstriction in guinea pig to decrease to 40%, compound was administered at a concentration of 1%, for 5 min by aerosol. The assay is classed as functional. The method in brief: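 Aerosol guinea pig bronchoconstriction with antigen challenge; drug given as 1% nebulized solution for 5 min. Duration taken as time for inhibition to fall to 40%.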

Assay [9] relates to Cavia porcellus. Put plainly: Duration of action of leukotriene E4 as time for inhibition to decrease to 40%, compound was administered at a dose of 10 mg/kg. The class given is functional. The method in brief: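 Intravenous guinea pig bronchoconstriction with LTE4 challenge; drug 10 mg/kg iv. Duration taken as time for inhibition to fall to 40%.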
The species named for assay [10] is Cavia porcellus. Put plainly: Activity against histamine induced bronchoconstriction in guinea pig, no significant inhibition at concentration of 1% by aerosol; NA means inactive. The class given is functional, organism-based.
Assay [11] has as its system Cavia porcellus. Put plainly: In vivo guinea pig bronchoconstriction against leukotriene D4 when administered a compound dose (mg/kg) intravenously. The class given is functional. Particulars: Lung, iv, read-out: ID50 (the source's name). The method in brief:
(§3)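 Male Hartley guinea pigs, 400–600 g, urethane 2 g/kg ip, jugular cannula, propranolol 0.1 mg/kg iv 5 min before challenge, succinylcholine 1.2 mg/kg iv, ventilated. Vehicle or drug iv 30 s before LTD4 25 µg/kg iv; tracheal pressure change.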

The species entered for a further assay is Rattus norvegicus. Put plainly: Inhibitory activity to inhibit Inophore-induced arachidonic acid metabolism (inhibition of LTB4 formation) in rat. The class given is functional, organism-based. The gist of the method: (§4)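 Rat peritoneal macrophages adhered 90 min at 37 °C, labeled with [14C]arachidonic acid 90 min, washed. Compound 30 min at 37 °C, then A23187 0.5 µM for 20 min. LTB4 and PGE2 in medium by radioimmunoassay.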

Assay [12] concerns the target Dual specificity calcium/calmodulin-dependent 3',5'-cyclic nucleotide phosphodiesterase 1A (Bos taurus, UniProt P14100). Put plainly: Inhibition of bovine heart Phosphodiesterase 1A.
The species named for assay [13] is Cavia porcellus. Put plainly: In vitro activity to inhibit leukotriene D4 induced contraction of guinea pig trachea. The class given is functional. Particulars: read-out: pA2 (converted). The gist of the method: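 Guinea pig tracheal smooth muscle contracted by LTD4; pA2 and Schild slope reported.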
In assay [14] the test system is Cavia porcellus. Put plainly: Activity against platelet activating factor in guinea pig, no significant inhibition when compound dose (10 mg/kg) given intravenously; NA means inactive. The class given is functional, organism-based.
Assay [15] has as its system Cavia porcellus. Put plainly: In vivo guinea pig bronchoconstriction against leukotriene C4 when administered a compound dose (mg/kg) intravenously. The following applies: Lung, iv, read-out: ID50 (the source's name). The assay is classed as functional.
Assay [16] relates to Cavia porcellus. Put plainly: Duration of action of leukotriene D4 as time for inhibition to decrease to 40%, compound was administered at a dose of 10 mg/kg. The class given is functional. The gist of the method:
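Intravenous guinea pig bronchoconstriction with LTD4 challenge; drug 10 mg/kg iv. Duration taken as time for inhibition to fall to 40%.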

The target of assay [17] is T1, Cysteinyl leukotriene receptor 1 (Cavia porcellus, UniProt Q2NNR5).
T1 sequence (Q2NNR5 whole entry): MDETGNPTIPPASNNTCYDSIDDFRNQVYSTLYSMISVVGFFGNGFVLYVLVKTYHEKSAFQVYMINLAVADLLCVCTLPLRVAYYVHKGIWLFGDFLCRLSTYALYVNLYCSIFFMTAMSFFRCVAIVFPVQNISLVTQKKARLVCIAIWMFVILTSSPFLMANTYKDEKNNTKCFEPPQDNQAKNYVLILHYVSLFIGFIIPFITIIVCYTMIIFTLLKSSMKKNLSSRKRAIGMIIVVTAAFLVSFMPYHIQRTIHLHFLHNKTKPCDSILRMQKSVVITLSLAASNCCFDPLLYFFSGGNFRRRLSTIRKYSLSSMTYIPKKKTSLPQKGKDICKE
Put plainly: Inhibitory activity of compound to block binding of [3H]leukotriene D4 to Cysteinyl leukotriene D4 receptor sites in homogenized guinea pig lung. The gist of the method:
(§5)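 Lung from male Hartley guinea pigs (400–500 g), homogenized in sucrose/Tris pH 7.5 with protease inhibitors; 30000g membrane pellet in 10 mM PIPES pH 7.5, 50 mM NaCl. Binding: Tyrode, 0.1% BSA, 1 mM glycine, 1 mM cysteine, 3.5 nM [3H]LTD4, 100–200 µg protein, 20 °C, 30 min; glass-fiber filtration. Nonspecific with 10^-6 M LTD4. Triplicate screen at 10 µM; IC50 by linear regression.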

The subject of assay [18] is Cavia porcellus. Put plainly: Inhibition of leukotriene D4 induced bronchoconstriction in anesthetized guinea pigs after intravenous administration. The following applies: read-out: ID50 (the source's name). The class given is functional. The method in brief:
as §3

For assay [19], the species on record is Cavia porcellus. Put plainly: Activity against platelet activating factor in guinea pig, no significant inhibition at concentration of 1% by aerosol; NA means inactive. The class given is functional, organism-based.
Assay [20] concerns Cavia porcellus. Put plainly: In vivo guinea pig bronchoconstriction against leukotriene E4 when administered a compound dose(mg/kg) intravenously. The class given is functional. Particulars: Lung, iv, read-out: ID50 (the source's name).
Assay [21] has as its system Cavia porcellus. Put plainly: (§6) Inhibition of leukotriene D4 induced bronchoconstriction in anesthetized guinea pigs after intravenous administration at a dose of 10 mg/kg. The class given is functional. The method in brief: as §3
Assay [22] addresses T2, Cysteinyl leukotriene receptor 1 (Cavia porcellus) (UniProt Q2NNR5).
T2 sequence (whole entry): T1 sequence (Q2NNR5 whole entry)
Put plainly: Inhibitory activity of compound to block binding of [3H]leukotriene D4 to Cysteinyl L-Cysteinyl leukotriene D4 receptor sites in homogenized guinea pig lung at 10 uM. The gist of the method: as §5

Assay [23] is described as follows: Inhibitory activity to inhibit Inophore-induced arachidonic acid metabolism (inhibition of PGE-2 formation) in rat. The assay is classed as functional. The method in brief:
as §4

The target in assay [24] is T2, Cysteinyl leukotriene receptor 1 (Cavia porcellus). Described as §6. The assay is classed as functional, organism-based. Details: dose 10 mg/kg. The gist of the method:
as §3

The subject of assay [25] is Cysteinyl leukotriene receptor (Cavia porcellus). Put plainly: Inhibitory activity of compound to block binding of radiolabeled leukotriene D4 to receptor sites in homogenized guinea pig lung at 10 uM.
Assay [26] concerns the target T2, Cysteinyl leukotriene receptor 1 (Cavia porcellus). Put plainly: Inhibitory activity of compound to block binding of radiolabeled Cysteinyl leukotriene D4 receptor sites in homogenized guinea pig lung at 10 uM. The method in brief:
as §5

The target is the same in assay [27]. The assay is described as §6. The class given is organism-based. Details: dose 10 mg/kg. The gist of the method:
as §3

For assay [28] the target is unchanged. The assay is described as §1. Particulars: concentration not given here. The method in brief: as §2
The subject of assay [29] is Cysteinyl leukotriene receptor 1 (Cavia porcellus). Put plainly: Inhibitory activity of compound to block binding of radiolabeled Cysteinyl leukotriene D4 receptor sites in homogenized guinea pig lung at 10 uM.
Assay [30] concerns the target T2, Cysteinyl leukotriene receptor 1 (Cavia porcellus). Put plainly: Inhibitory activity of compound to block binding of radiolabeled leukotriene D4 to receptor sites in homogenized guinea pig lung at 10 uM. The gist of the method:
as §5

Experimental findings from ChEMBL document CHEMBL1124636, “3,4-Dihydro-2H-1-benzopyran-2-carboxylic acids and related compounds as leukotriene antagonists” (J Med Chem, 1989) are described below.

pIC50: −log10 of the molar value. Activity calls are given as the source filed them. The calls are words filed in the database; no cut-off is given here.

Chain of Dual specificity calcium/calmodulin-dependent 3',5'-cyclic nucleotide phosphodiesterase 1A (P14100 whole entry): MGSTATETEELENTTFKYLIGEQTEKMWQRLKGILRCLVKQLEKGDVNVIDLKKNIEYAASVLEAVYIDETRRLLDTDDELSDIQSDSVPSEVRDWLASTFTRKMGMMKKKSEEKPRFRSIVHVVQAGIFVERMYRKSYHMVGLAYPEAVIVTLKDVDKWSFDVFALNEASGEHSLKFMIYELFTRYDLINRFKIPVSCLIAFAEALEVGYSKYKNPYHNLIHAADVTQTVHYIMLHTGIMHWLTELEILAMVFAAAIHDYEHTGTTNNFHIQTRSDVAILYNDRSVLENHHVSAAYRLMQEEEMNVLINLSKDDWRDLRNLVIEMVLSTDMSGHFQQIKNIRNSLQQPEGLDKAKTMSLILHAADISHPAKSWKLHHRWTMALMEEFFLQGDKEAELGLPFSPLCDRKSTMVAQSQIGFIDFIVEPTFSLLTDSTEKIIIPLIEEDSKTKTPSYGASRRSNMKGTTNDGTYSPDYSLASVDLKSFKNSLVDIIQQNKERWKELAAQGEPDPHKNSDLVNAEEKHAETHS

The term inhibition denotes the share of the control response that was lost under treatment. A word on the Inhibition: it is the drop in the measured response relative to a control, in per cent. High values mean a response far below the control, low ones a response near the control. What is called pIC50 is the IC50 on a negative log10 scale, so that one unit is a factor of ten. The inhibition in vivo is how much of the control response was suppressed. Low values mean a weak effect, high ones a strong effect. Regarding `CCCc1c(OCCCCCOc2cc3c(cc2C(C)=O)CCC(C(=O)O)O3)ccc(C(C)=O)c1O` (stereo not drawn) [ABLUKAST], the inhibition result with Cavia porcellus [1], in the assay listed under Cavia porcellus [10], in the assay on Cavia porcellus [14] and in the assay filed under Cavia porcellus [19] was “inactive” throughout. The compound further displayed an IC50 in the assay on Cavia porcellus [2] of 0.007 % conc. Further, the Inhibition in the assay on Cavia porcellus [3] turned out to be 89%; in the assay filed under Cavia porcellus [5] it was 0.027%. The pIC50 in the assay filed under Cavia porcellus [4] was 7.22; in the assay filed under Rattus norvegicus, 5.40; in assay [12] it was 4.44; in [17], 5.40; in [23], 5.15. Moreover, the Duration turned out to be 150 min with Cavia porcellus [6]; 90 min in the assay with Cavia porcellus [7]; 250 min with Cavia porcellus [8]; 40 min in the assay with Cavia porcellus [9]; 40 min in the assay on Cavia porcellus [16]. In addition, the ED50 is 5 mg/kg with Cavia porcellus [11], 3 mg/kg in the assay on Cavia porcellus [15], 5 mg/kg with Cavia porcellus [18] and 1 mg/kg with Cavia porcellus [20]. Moreover, the Kb in the assay listed under Cavia porcellus [13] was 0.251 µM. Moreover, 10 mg/kg produced 93% inhibition in vivo with Cavia porcellus [21]. The compound also displayed an inhibition in [22] of 70%.
`CCCc1c(O)c(C(C)=O)cc(O)c1OCCCCCOc1cc2c(cc1C(C)=O)CCC(C(=O)O)O2` (stereo not drawn) showed an inhibition in [24] of 0%. This compound also came in with an Inhibition in assay [25] of 0%.
`CCCCCCCCCCCCc1ccccc1C(SCCC(=O)O)SCCC(=O)O`: the inhibition in [26] worked out at 24%; in assay [27] it was 29%; in assay [28] it was 39%.
`CCCc1c(OCCCCCCCOc2cc3c(cc2C(C)=O)CCC(C(=O)O)O3)ccc(C(C)=O)c1O` (stereo not drawn) gave an Inhibition in the assay with Cavia porcellus [3] of 44%. Further, the inhibition in [29] and in assay [30] was 39% throughout.
As to `CCCc1c(OCCCCCOc2c(C(C)=O)cc3c(c2CCC)OC(C(=O)O)CC3)ccc(C(C)=O)c1O` (stereo not drawn), in assay [28], the inhibition is 44%.
For `CC(C)c1ccc2c(c1)c(SC(C)(C)C)c(CC(C)(C)C(=O)O)n2Cc1ccc(Cl)cc1`, the pIC50 in the assay listed under Rattus norvegicus was 6.70; in assay [23], 5.30.
On to `O=C(O)CCSC(SCCC(=O)O)c1ccccc1CCCCCCCCc1ccccc1`, for which the Inhibition was found to be 58% with Cavia porcellus [3] and 81% in [25]. In the assay on Cavia porcellus [21], this compound came in with an inhibition in vivo at 10 mg/kg of 20%.
